Hits are enriched below; roughly 2.5% of the tested compounds scored in any of these assays.
GASC-1 inh: human JMJD2C demethylase inhibition. GST-JMJD2C(1-420) H3K9me3 demethylation, DELFIA europium. inhibition, % at 2.35 µM. 0.069% of 330,000 active;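 active = more than half of a compound's replicate wells show inhibition beyond 50%, single wells judged on their own value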;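 note: signal counts dimethyl H3K9 product captured on neutravidin plate; 0% = median of DMSO wells and 100% = 0.3 times that DMSO median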
NR2E3 ag-1: agonists of human NR2E3 nuclear receptor. Q9Y5X4. CHO-S Gal4-NCOR/VP16-NR2E3 two-hybrid, luciferase. inhibition of corepressor binding, % at 3.98 µM. 0.35% of 360,000 active. AID 602229;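 active = inhibition above the mean of all tested compounds plus 3 SD, cut at about 70% in these data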;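 note: 0% = DMSO with NR2E3 transfected cells and 100% = cells lacking NR2E3 construct; higher means lower luciferase signal from less NR2E3 corepressor binding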
NR2E3 ag-2: activates human photoreceptor nuclear receptor NR2E3 | Q9Y5X4 | GST-NR2E3/biotin-RetCOR TR-FRET, 1536-well | inhibition of corepressor binding, % at 4.78 µM | 0.12% of 320,000 active | AID 2300;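 active = percent inhibition above the cutoff of mean plus 3 SD of all tested compounds, set per screening campaign, cut at about 20% in these data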;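 note: 0% = DMSO wells and 100% = biotin wells as full block of FRET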
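Test system – NR2E3–RetCOR corepressor complex · Quantity – NR2E3 fusion 1.35 nM · Buffer or medium – Tris pH 7.5 · Incubation – Compound–protein incubation for 5 h at 4 °C · Technique – TR-FRET, Eu(K)-anti-GST donor, streptavidin-D2 acceptor, ex 340, em 617/671 nm · Evaluation – percent inhibition of 671/617 nm emission ratio versus biotin and DMSO controls · Plate – 1536-well format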
ADAM17 inh: inhibits human ADAM17; inhibition, % at 6.95 µM; recombinant ADAM17, EDANS/DABCYL FRET peptide cleavage; 0.83% of 370,000 active; AID 720648; P78536;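 active = inhibition above the mean of compounds lying between control limits plus 3 SD, set per campaign, cut at about 8.5% in these data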;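 note: 0% = DMSO-only wells as the low control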
proKLK7 act: activators of human kallikrein-7 zymogen. P49862. AID 652039. purified proKLK7, EDANS-DABCYL substrate fluorescence; 100% is mature enzyme control, 0% vehicle. 0.9% of 370,000 active. activation, % at 7 µM;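 active = activation above the mean of all tested compounds plus 3 SD, computed per campaign excluding outliers beyond control limits, cut at about 13% in these data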
ADAM10 inh: ADAM10 inhibition, QFRET primary screen | recombinant ADAM10, EDANS/DABCYL FRET peptide cleavage, 3 h | AID 720582 | O14672 | inhibition, % at 7 µM | 0.62% of 370,000 active;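 active = inhibition above a per-campaign cutoff equal to the mean of compounds falling between control-based bounds plus 3 SD, cut at about 20% in these data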;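 note: 0% = DMSO wells while the 100% control is not disclosed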
Target sequence (O14672 214-748 limits assumed): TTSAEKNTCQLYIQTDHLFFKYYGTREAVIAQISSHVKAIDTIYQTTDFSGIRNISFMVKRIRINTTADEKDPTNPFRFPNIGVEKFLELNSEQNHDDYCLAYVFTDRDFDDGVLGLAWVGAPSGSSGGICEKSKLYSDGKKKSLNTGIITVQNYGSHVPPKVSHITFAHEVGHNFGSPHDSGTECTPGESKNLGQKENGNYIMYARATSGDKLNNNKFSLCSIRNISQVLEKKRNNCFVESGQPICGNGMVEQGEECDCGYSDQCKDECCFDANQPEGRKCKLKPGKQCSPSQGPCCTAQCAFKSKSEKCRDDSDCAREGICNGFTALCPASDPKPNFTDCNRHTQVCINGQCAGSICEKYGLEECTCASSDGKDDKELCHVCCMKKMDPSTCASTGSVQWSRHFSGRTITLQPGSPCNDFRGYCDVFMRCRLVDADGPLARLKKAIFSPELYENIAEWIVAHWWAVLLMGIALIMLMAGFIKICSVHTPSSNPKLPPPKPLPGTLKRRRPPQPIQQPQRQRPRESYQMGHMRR
proKLK7 act conf: confirmation of human kallikrein-7 zymogen activators; 68% of 3,200 active; AID 686949; activation, % at 7 µM; purified proKLK7, EDANS-DABCYL substrate fluorescence; scaled: vehicle 0, mature enzyme 100; shares compounds with proKLK7 act;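 active = activation, as change over the incubation, above the mean of all tested compounds plus 3 SD, cut at about 13% in these data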
EDANS interfere: optically interferes with EDANS-DABCYL signal, flagging KLK7 hits; shares compounds with proKLK7 act; EDANS-DABCYL substrate fluorescence interference, no enzyme, 4 h; solvent 0%, active enzyme control 100%; activation, % at 7 µM; 80% of 3,200 active; AID 686952;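 active = activation above the all-compound mean plus 3 SD, ignoring values outside control-based bounds, cut at about 4.8% in these data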;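 note: value is the 4 h activation minus the activation read at time zero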
EDANS interf: optically interferes with EDANS-DABCYL fluorescence, kallikrein-7 activator counter-screen; shares compounds with proKLK7 act; EDANS-DABCYL peptide fluorescence interference, no enzyme; EC50, µM; 20% of 250 active;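 active = compounds that raise the fluorescence signal in this interference counterscreen, with EC50 at or below 10 µM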;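 note: intact quenched peptide substrate alone read at 355 nm excitation and 520 nm emission; signal is fluorescence gain from T0 to T4 after four hours at room temperature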
Numbers without * were called inactive; i = inactive; x = no result shown.

SMILES | GASC-1 inh | NR2E3 ag-1 | NR2E3 ag-2 | ADAM17 inh | proKLK7 act | ADAM10 inh | proKLK7 act conf | EDANS interfere | others
CCOC(=O)C1=C(CSc2nc(-c3ccccc3)ccc2C#N)OC(N)=C(C#N)C1c1ccccc1 (stereo not drawn) | -2 | -117 | 4 | -160 | 470* | -492 | 585* | 566*
COC(=O)c1nn(-c2ccc3c(c2)CCN3C(C)=O)cc1O | -1 | -60 | 2 | -445 | 124* | i | 29* | 31*
CCCc1cc(=O)oc2c3c(cc(OCC(=O)N[C@@H](CSC)C(=O)O)c12)OC(C)(C)CC3 | 2 | -35 | x | i | 32* | i | 35* | 31*
CCCc1cc(=O)c2c(O)cccc2o1 | 3 | -8 | -3 | -3 | 0 | -1 | x | x
Cc1ccccc1Nc1nnc(-c2ccc(C(=O)NCCO)cc2)c2ccccc12 | -2 | 1 | 1 | -3 | 0 | -1 | x | x
C[C@]12c3[nH]c4cc(-c5ccco5)ccc4c3CCN1C(=O)[C@@H](CC(=O)NCCc1ccccn1)C[C@@H]2C(=O)N1CCOCC1 | x | -43 | x | -173 | 113* | i | 52* | 68*
COc1ccc(-c2ccnc3cc(C(=O)O)nn23)cc1 | 14 | -12 | 4 | -142 | 13* | -414 | 34* | 32*
CCN1CCSc2ccc(C(=O)NCc3ccccc3C)cc21 | 4 | 0 | 5 | -434 | 20* | i | -21 | -25
COc1cc2cc(Oc3ccc4ccc(=O)oc4c3)c(=O)oc2cc1O[C@@H]1O[C@H](CO)[C@@H](O)[C@H](O)[C@H]1O | 3 | -4 | x | -61 | 25* | -225 | 36* | 49*
Cc1ccccc1-n1c2nc(=O)n(C)c(=O)c-2cc2ccccc21 | 12 | -4 | 3 | -450 | 21* | i | 30* | 19* | EDANS interf=i
O=C(COc1ccc(/C=N/NC(=O)c2ccncc2)cc1)Nc1ccccc1 | -17 | -16 | -5 | 0 | 27* | -1 | -22 | -15
C=C(C)COc1cc2oc(=O)c(CC(=O)N3C[C@H]4C[C@@H](C3)c3cccc(=O)n3C4)c(C)c2cc1Cl | 5 | -18 | 0 | -402 | 16* | i | 24* | 25*
COc1ccc(S(=O)(=O)NC(C)C(=O)Nc2ccccc2F)cc1 (stereo not drawn) | 1 | -36 | 5 | 0 | 1 | -2 | x | x
CCCCNC(=O)O[C@H]1C[C@@H]2CCN3C(=O)CCC[C@H]([C@H]1Cc1ccccc1)[C@H]23 | 3 | 25 | 2 | 0 | -1 | 8 | x | x
O=C1c2cccc(OCC(=O)N3CCCc4ccccc43)c2CCN1Cc1ccccc1 | 0 | 15 | -1 | 1 | 0 | 3 | x | x
N#C/C(=C/c1ccc(-c2ccc(S(N)(=O)=O)cc2)o1)C(=O)Nc1ccccc1 | -1 | -19 | -3 | -23 | 27* | -79 | 16* | 0 | EDANS interf=i
O=C(COc1ccc(/C=N/NC(=O)c2ccncc2)cc1)Nc1cccc([N+](=O)[O-])c1 | 10 | 17 | 1 | 0 | -1 | 6 | x | x
Cc1ccc(C(=O)Nc2ccc3nccnc3c2)cc1 | 4 | -78 | 1 | -241 | 13* | i | 45* | 38* | EDANS interf=9.2*
CC[C@]12c3[nH]c4cc(-c5ccco5)ccc4c3CCN1C(=O)[C@@H](CC(=O)NCCN1CCOCC1)C[C@@H]2C(=O)N1CCN(C(=O)C2CC2)CC1 | x | -11 | x | -201 | 110* | i | 76* | 83*
COCCN=C1OC(=O)N2C(=O)C3=C4[C@@H](C[C@H]5C(=O)N(c6ccccc6)C(=O)[C@H]5[C@H]4[C@@]12Cc1ccccc1)[C@H]1C(=O)N(c2ccccc2)C(=O)[C@H]1[C@H]3C | 8 | -12 | 3 | 3 | 1 | -2 | x | x
Nc1c(Cl)cc(Cl)cc1C(=O)OCC(=O)N1CCCC1 | -5 | -31 | -7 | i | 13* | i | 18* | 15* | EDANS interf=>70
COc1ccc(CN2CCC(CNC(=O)Nc3ccccc3)CC2)cc1 | x | x | x | 1 | 0 | 2 | x | x
COc1cc(C(c2c(C)[nH][nH]c2=O)c2c(C)[nH][nH]c2=O)ccc1OC(=O)c1cccc([N+](=O)[O-])c1 | -4 | -9 | 0 | 2 | 0 | 11 | x | x
COc1ccc(-c2cc3ccccc3c(=O)o2)cc1 | x | -94 | x | -479 | 21* | i | -29 | -29
CN1C(=O)c2ccccc2N(C)C1c1ccc2c(c1)OCO2 (stereo not drawn) | 3 | -26 | -4 | -416 | 19* | i | 22* | 18* | EDANS interf=>69
SMILES | GASC-1 inh | NR2E3 ag-1 | NR2E3 ag-2 | ADAM17 inh | proKLK7 act | ADAM10 inh | proKLK7 act conf | EDANS interfere | others
Cc1cc(-c2ccc(C)c(S(=O)(=O)NCCCN3CCN(c4ccccc4)CC3)c2)on1 | -9 | 46 | -2 | -1 | 0 | 7 | x | x
O=c1ccc2c(-c3ccccc3)c3ccc(O)cc3oc-2c1 | 3 | -14 | -2 | -20 | 25* | -49 | 49* | 51*
CC(C)OC(=O)CSc1nc2c(cc1C#N)CCCCC2 | -2 | -23 | 0 | -7 | 0 | -18 | x | x
Cc1cc(N2C(=O)C(O)=C(C(=O)c3ccc(C)o3)C2c2cccs2)no1 (stereo not drawn) | 0 | 35 | 18 | -7 | 1 | -18 | x | x
CC(=O)N1CC2(NC(=O)c3ccccc3N2)c2ccccc21 (stereo not drawn) | 9 | 12 | 0 | -435 | 19* | i | 17* | 18*
CC(C)(C)c1ccc(OCCNC(=S)NC(=O)c2cccnc2)cc1 | 1 | 6 | 1 | -2 | 0 | -5 | x | x
CC1CCCCC1NC(=O)CCn1ccc2cc(S(=O)(=O)N3CCCC3)ccc21 (stereo not drawn) | 12 | -33 | -4 | x | x | x | x | x
Cc1ccc(-c2cc(C(=O)OCC(=O)N(C)C3CCS(=O)(=O)C3)c3ccccc3n2)o1 (stereo not drawn) | 5 | -9 | -1 | -54 | 135* | -214 | 14* | 11* | EDANS interf=7*
Cc1cc(C(=O)CN2CCCC(C)C2)c(C)n1-c1ccc(F)cc1 (stereo not drawn) | 0 | -7 | 2 | -1 | -1 | 1 | x | x
CS(=O)(=O)N1CCN(C(=O)c2cc(-c3ccccc3)nc3ccccc23)CC1 | 116 | -6 | 5 | -3 | 0 | 6 | x | x
COc1ccc(NC(=O)c2cc(-c3cc(F)ccc3OC(C)C)n[nH]2)c(C)c1 | x | -50 | x | 1 | 0 | 2 | x | x
Cc1ccc(S(=O)(=O)N2CC3(O)CN(C(=O)OC(C)C)N(C(=O)OC(C)C)CC3(OC(=O)NCc3ccccc3)C2)cc1 (stereo not drawn) | x | -10 | x | 6 | 0 | 2 | x | x
COCCn1c(SCC(=O)Nc2ccccc2OC)nnc1-c1ccco1 | -8 | -25 | 3 | 0 | -1 | 2 | x | x
CC[C@@H]1C(c2ccccc2)=NN(c2ccccc2)[C@H]1C(=O)N1CCOC1=O | x | 18 | x | -32 | 187* | -123 | 161* | 131*

High-throughput results as filed in PubChem.
